Measurements as given in ChEMBL document CHEMBL3098049, “Concise synthesis and biological evaluation of 2-Aroyl-5-amino benzo[b]thiophene derivatives as a novel class of potent antimitotic agents” (J Med Chem, 2013).
Activity calls are given as the source filed them. The rule behind the calls is not given here.

Assays:
[1] = test system: HeLa; test: Cytotoxicity against human HeLa cells assessed as growth inhibition after 48 hrs by coulter counting analysis; format: functional, cell-based
[2] = Cytotoxicity against human Molt4/C8 cells assessed as growth inhibition after 48 hrs by coulter counting analysis; format: functional, cell-based; conditions: MOLT-4, 48 h
Outline: (§1)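 Cells suspended at (3−5) × 10⁵ cells/mL and mixed 1:1 with compound dilutions. Incubated 48 h at 37 °C, counted with a Coulter counter. IC₅₀ = concentration inhibiting proliferation by 50%. Mean of at least three independent experiments.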

[3] = test system: L1210; test: Cytotoxicity against mouse L1210 cells assessed as growth inhibition after 48 hrs by coulter counting analysis; format: functional, cell-based; conditions: L1210, 48 h; outline: as §1
[4] = Cytotoxicity against mouse FM3A/0 cells assessed as growth inhibition after 48 hrs by coulter counting analysis; format: functional, cell-based; conditions: FM3A/0, 48 h
[5] = Cytotoxicity against human CEM/0 cells assessed as growth inhibition after 48 hrs by coulter counting analysis; format: functional, cell-based; conditions: CCRF-CEM
[6] = target: T1, Tubulin (Homo sapiens) (UniProt P68371+Q9H4B7+P0DPH7+P68366+Q13509+Q71U36+P04350+Q3ZCM7+P07437+P68363+Q9BQE3+Q6PEY2+Q13885+Q9BVA1+Q9BUF5); test: Displacement of [3H]-colchicine from tubulin (unknown origin) at 5 uM after 10 mins relative to control; format: protein-complex assay
[7] = Inhibition of bovine brain tubulin polymerization preincubated for 15 mins followed by GTP addition measured for 20 mins by turbidometric analysis; design: species or system Bos taurus
[8] = test system: MNNG-HOS; test: Antitumor activity against human MNNG-HOS cells xenografted in Balb/c-nu mouse assessed as reduction in tumor weight at 50 mg/kg, ip administered once every 3 days for 9 days measured after day 18; format: functional, organism-based; design: dose 50 mg/kg; conditions: HOS-TE85
Outline: (§2)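 MNNG/HOS osteosarcoma cells grown to exponential phase, suspended in FBS-free MEM (10⁷ cells/mL), 0.1 mL injected into back hypodermis of nude mice. At ~100 mm³, 12 mice randomised to three groups (vehicle, CA-4P in isotonic saline, test in 5% DMSO/olive oil). 50 mg/kg ip at 0.01 mL/g on days 0, 3, 6, 9. Tumour volume and body weight tracked; tumours excised and weighed day 18; […].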

[9] = test system: MNNG-HOS; test: Antitumor activity against human MNNG-HOS cells xenografted in Balb/c-nu mouse assessed as tumor growth inhibition at 50 mg/kg, ip administered once every 3 days for 9 days measured on day 18 relative to vehicle-treated control; format: functional; conditions: HOS-TE85, ip, route intraperitoneal, read-out: TGI; outline: as §2
[10] = target: T1, Tubulin (Homo sapiens); test: Displacement of [3H]-colchicine from tubulin (unknown origin) at 1 uM after 10 mins relative to control; format: protein-complex assay

Row | SMILES | IC50 [1] | IC50 [2] | IC50 [3] | IC50 [4] | IC50 [5] | inhibition [6] | IC50 [7] | Activity [8] | inhibition in vivo at 50 mg/kg [9] | inhibition [10]
1 | COc1cc(C(=O)c2cc3cc(NC(=O)CI)ccc3s2)cc(OC)c1OC | 1500 nM | 330 nM | 1400 nM | 2100 nM |  |  |  |  |  | 
2 | C=C(Br)C(=O)Nc1cc(OC)c2sc(C(=O)c3cc(OC)c(OC)c(OC)c3)cc2c1 | 760 nM | 280 nM | 96 nM | 200 nM | 260 nM |  |  |  |  | 
3 | COc1cc(C(=O)c2cc3cc(NC(=O)CBr)cc(OC)c3s2)cc(OC)c1OC | 220 nM | 360 nM | 420 nM | 250 nM | 340 nM |  |  |  |  | 
4 | COc1cc(C(=O)c2cc3cc(N(C)C)cc(OC)c3s2)cc(OC)c1OC | 360 nM | 980 nM |  | 1100 nM |  |  |  |  |  | 
5 | COc1cc(C(=O)c2sc3ccccc3c2N)cc(OC)c1OC |  |  |  |  |  | 39% | 4200 nM |  |  | 
6 | CNc1cc(OC)c2sc(C(=O)c3cc(OC)c(OC)c(OC)c3)cc2c1 | 66 nM | 74 nM | 67 nM | 190 nM |  |  |  |  |  | 
7 | COc1ccc(/C=C\c2cc(OC)c(OC)c(OC)c2)cc1OP(=O)(O)O [FOSBRETABULIN DISODIUM] |  |  |  |  |  |  |  | Active | 32% | 
8 | COc1ccc(C(=O)c2cc3cc(N)cc(OC)c3s2)cc1OC | 1600 nM | 1700 nM | 1900 nM | 2200 nM | 1400 nM |  |  |  |  | 
9 | COc1cc(C(=O)c2sc3c(OC)cccc3c2N)cc(OC)c1OC |  |  |  |  |  | 39% | 2100 nM |  |  | 
10 | COc1cc(C(=O)c2cc3cc(NC(=O)CBr)ccc3s2)cc(OC)c1OC | 1600 nM | 960 nM | 1400 nM | 1700 nM | 260 nM |  |  |  |  | 
11 | COc1cc(C(=O)c2cc3cc(N)ccc3s2)cc(OC)c1OC | 13 nM | 18 nM | 0.78 nM | 2.8 nM | 11 nM | 65% | 3200 nM |  |  | 
12 | COc1cc(C(=O)c2sc3ccc(N)cc3c2C)cc(OC)c1OC | 100 nM | 100 nM | 8 nM | 200 nM | 72 nM | 78% | 1300 nM |  |  | 
13 | COc1cc(C(=O)c2cc3cc(NC(=O)CI)cc(OC)c3s2)cc(OC)c1OC | 200 nM | 330 nM | 410 nM | 370 nM | 310 nM |  |  |  |  | 
14 | COc1cc(C(=O)c2cc3cc(NC(=O)CCl)cc(OC)c3s2)cc(OC)c1OC | 100 nM | 78 nM |  | 200 nM | 72 nM |  |  |  |  | 
15 | COc1ccc(C(=O)c2cc3cc(N)cc(OC)c3s2)cc1 |  | 6500 nM | > 10000 nM | > 10000 nM | 6100 nM |  |  |  |  | 
16 | C=C(Br)C(=O)Nc1ccc2sc(C(=O)c3cc(OC)c(OC)c(OC)c3)cc2c1 | 700 nM | 270 nM | 75 nM | 170 nM | 140 nM |  |  |  |  | 
17 | COc1cc(C(=O)c2sc3c(OC)cc(N)cc3c2C)cc(OC)c1OC | 13 nM | 14 nM | 12 nM | 15 nM |  | 95% | 480 nM |  |  | 90%
18 | COc1cc2sc(C(=O)c3cc(OC)c(OC)c(OC)c3)c(C)c2cc1N |  | 16 nM | 19 nM | 17 nM | 19 nM | 95% | 680 nM |  |  | 83%
19 | COc1cc(C(=O)c2cc3cc(NC(C)=O)cc(OC)c3s2)cc(OC)c1OC | 69 nM | 98 nM |  | 340 nM |  |  |  |  |  | 
